For seven molecules, IC50 results are on record in ChEMBL document CHEMBL1128301, “Cephalosporin derivatives of doxorubicin as prodrugs for activation by monoclonal antibody-beta-lactamase conjugates” (J Med Chem, 1995).

What all share (format): functional, cell-based
The test system of assay [1] is H2981 cell line. The experiment in a line: Cytotoxicity on H2981 Human lung adenocarcinoma cells. In outline: (§1)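 H2981 cells in IMDM/10% FBS were seeded at 4000 or 8000 per well and left 18 h at 37 °C. Drug, ±EClbL, was given in RPMI/10% FBS over a concentration range for 1 h at 37 °C, then washed off and cells kept 18 h. [³H]thymidine (1 μCi/well) was pulsed 6 h (8000 cells) or 18 h (4000 cells).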

The subject of assay [2] is H2981 cell line. The experiment in a line: Enterobacter cloacae P99 beta-lactamase (ECIbL) enzyme concentration required to achieve an IC50 value of compound on H2981 lung adenocarcinoma cells. The note with it: Homo sapiens. The gist of the method:
(§2)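 H2981 cells were plated at 4000 or 8000/well and allowed to adhere 18 h at 37 °C. Prodrug was held fixed at 1 μM while β-lactamase was titrated. After 1 h at 37 °C, cells were washed and incubated 18 h. A [³H]thymidine pulse (1 μCi/well) followed, 6 h or 18 h depending on seeding.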

The subject of assay [3] is H2981 cell line. The assay is described as follows: Concentration resulting in 50% incorporation of [3H]thymidine compared to untreated control cells on H2981 human lung adenocarcinoma cells in the absence of Enterobacter cloacae P99 beta-lactamase (ECIbL). The note with it: H2981, 1 h. The gist of the method: as §1
Assay [4] has as its system H2981 cell line. The assay is described as follows: Concentration resulting in 50% incorporation of [3H]thymidine compared to untreated control cells on H2981 human lung adenocarcinoma cells in the presence of 10 ug/mL Enterobacter cloacae P99 beta-lactamase (ECIbL). The note with it: H2981, 1 h. In outline: as §1
Assay [5] deals with H2981 cell line. The experiment in a line: Bacillus cereus beta-lactamase (BCbL) enzyme concentration required to achieve an IC50 value of compound on H2981 lung adenocarcinoma cells. The note with it: Homo sapiens. The gist of the method:
as §2

Assay [6] concerns H2981 cell line. The experiment in a line: Escherichia coli TEM-1 beta-lactamase (ECbL) enzyme concentration required to achieve an IC50 value of compound on H2981 lung adenocarcinoma cells. The note with it: Homo sapiens. The gist of the method: as §2
Assay [7] relates to H2981 cell line. The assay is described as follows: Concentration resulting in 50% incorporation of [3H]thymidine compared to untreated control cells on H2981 human lung adenocarcinoma cells in the presence of doxorubicin. The note with it: H2981, 1 h. In outline:
as §1

For `COc1cccc2c1C(=O)c1c(O)c3c(c(O)c1C2=O)C[C@@](O)(C(=O)CO)C[C@@H]3O[C@H]1C[C@H](N)[C@H](O)[C@H](C)O1` [DOXORUBICIN], the IC50 (as a rule, the point on the concentration scale where inhibition reaches its midpoint) with H2981 cell line [1] amounted to 500 nM.
With `COc1cccc2c1C(=O)c1c(O)c3c(c(O)c1C2=O)C[C@@](O)(C(=O)CO)C[C@@H]3OC1CC(NC(=O)OCC2=C(C(=O)O)N3C(=O)[C@@H](NC(=O)Cc4ccccc4)[C@H]3SC2)C(O)C(C)O1` (some centres not stated), the half-inhibitory concentration (IC50) with H2981 cell line [2] came to 0.012 nM; in the assay with H2981 cell line [3], 7400 nM; in the assay with H2981 cell line [4], 750 nM; in the assay on H2981 cell line [5], 0.25 nM; in the assay on H2981 cell line [6] it was 0.68 nM; with H2981 cell line [7], 550 nM.
As to `COc1cccc2c1C(=O)c1c(O)c3c(c(O)c1C2=O)C[C@@](O)(C(=O)CO)C[C@@H]3OC1CC(NC(=O)OCC2=C(C(=O)O)N3C(=O)[C@@H](NC(=O)CSC4OC(CO)C(O)C(O)C4O)[C@H]3SC2)C(O)C(C)O1` (some centres not stated), the IC50 in the assay with H2981 cell line [2] came to 0.13 nM; with H2981 cell line [3], 2500 nM; in the assay with H2981 cell line [4], 450 nM; with H2981 cell line [5] it was 1.58 nM; in the assay with H2981 cell line [6], 1.13 nM; in the assay with H2981 cell line [7], 460 nM.
Regarding `COc1cccc2c1C(=O)c1c(O)c3c(c(O)c1C2=O)C[C@@](O)(C(=O)CO)C[C@@H]3OC1CC(NC(=O)OCC2=C(C(=O)O)N3C(=O)[C@@H](N)[C@H]3SC2)C(O)C(C)O1` (some centres not stated), the IC50 in the assay with H2981 cell line [2] was found to be 9.86 nM; with H2981 cell line [3], 8200 nM; with H2981 cell line [4], 430 nM; in the assay with H2981 cell line [5] it was 24.9 nM; in the assay on H2981 cell line [6], 185 nM; in the assay on H2981 cell line [7] it was 460 nM.
Turning to `COc1cccc2c1C(=O)c1c(O)c3c(c(O)c1C2=O)C[C@@](O)(C(=O)CO)C[C@@H]3OC1CC(NC(=O)OCC2=C(C(=O)O)N3C(=O)[C@@H](NC(=O)Cc4cccs4)[C@H]3SC2)C(O)C(C)O1` (some centres not stated), the IC50 in the assay on H2981 cell line [2] worked out at 0.024 nM; with H2981 cell line [3], 10300 nM; in the assay on H2981 cell line [4], 550 nM; with H2981 cell line [5], 0.21 nM; in the assay with H2981 cell line [6], 0.25 nM; in the assay on H2981 cell line [7], 560 nM.
With `COc1cccc2c1C(=O)c1c(O)c3c(c(O)c1C2=O)C[C@@](O)(C(=O)CO)C[C@@H]3OC1CC(NC(=O)OCC2=C(C(=O)O)N3C(=O)[C@@H](NC(=O)C(c4ccccc4)S(=O)(=O)O)[C@H]3SC2)C(O)C(C)O1` (some centres not stated), the IC50 worked out at 5.65 nM with H2981 cell line [2]; 14800 nM in the assay on H2981 cell line [3]; 470 nM in the assay on H2981 cell line [4]; 0.39 nM in the assay on H2981 cell line [5]; 22.7 nM in the assay on H2981 cell line [6]; 560 nM with H2981 cell line [7].
Take `COc1cccc2c1C(=O)c1c(O)c3c(c(O)c1C2=O)C[C@@](O)(C(=O)CO)C[C@@H]3OC1CC(NC(=O)OCC2=C(C(=O)O)N3C(=O)[C@@H](NC(=O)CCCC(=O)O)[C@H]3SC2)C(O)C(C)O1` (some centres not stated): the half-maximal inhibitory concentration (IC50) turned out to be 0.039 nM with H2981 cell line [2]; 21900 nM in the assay on H2981 cell line [3]; 470 nM in the assay on H2981 cell line [4]; 1.13 nM with H2981 cell line [5]; 6.5 nM in the assay on H2981 cell line [6]; 480 nM with H2981 cell line [7].
